We go through seven molecules from publication PMC8027986 (Cell chemical biology, 2020).

One experiment addresses recombinant PfMAGLLP (Plasmodium falciparum, UniProt Q8IJ22). Description: Fluorogenic substrate assay with rPfMAGLLP. Conditions: for inhibition of esterase activity of PfMAGLLP: 1 μM compound; for inhibition at 1 µM: read-out: inhibition of esterase activity of PfMAGLLP. The class given is biochemical.
Experiment [1] relates to Sal A-selected clones and parental Dd2_Polδ line. Nature of the experiment: IC50 determination for Sal A-selected clones. Format: cell-based, Plasmodium falciparum. Conditions: versus parental Dd2_Polδ.
The subject of experiment [2] is parasites expressing PfATP4 fused to GFP. Description: Imaging of PfATP4-GFP parasites. To be noted: 18 h treatment from 24-30 hpi; 2 μM Sal A or 6 μM Orlistat. The class given is cell-based, Plasmodium falciparum.
Experiment [3] relates to P. falciparum W2 parasites. Nature of the experiment: P. falciparum replication assay. The class given is cell-based, Plasmodium falciparum. Conditions: for EC50: Plasmodium falciparum, W2, 72 h, read-out: EC50 parasite growth inhibition; for effect of isopentenyl pyrophosphate (IPP) on potency: 72 h growth assays in presence and absence of IPP. The essentials: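 Synchronized ring-stage W2 parasites in human erythrocytes, at 1% parasitemia and 0.5% hematocrit, exposed to test compound for 72 h. Cultures fixed in 1% paraformaldehyde (final) for 30 min at room temperature, then stained overnight at 4°C with 50 nM YOYO-1. Infected (YOYO-1-positive) versus uninfected cells counted by flow cytometry.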

The subject of experiment [4] is a variety of mammalian cell lines. Conditions: ref Schulze et al., 2015; cited from earlier work.
Experiment [5] has as its target human depalmitoylase APT2 (Homo sapiens, UniProt O95372). Description: FP-Rho labeling competition in HEK293T cells, APT2. The class given is cell-based. The method, boiled down:
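Lysates of treated HEK293T cells, clarified at 4°C and quantified by BCA; 50 μg lysate labeled with 1 μM FP-Rho for 1 h at 37°C. Reactions quenched in reducing SDS sample buffer, resolved by SDS-PAGE, and gel fluorescence scanned (532-nm laser, 610-nm filter).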

Experiment [6] has as its system Dd2 parasites overexpressing PfMAGLLP or other putative Sal A targets. Description: Dose-response assays with parasites overexpressing putative Sal A targets. The class given is cell-based, Plasmodium falciparum.
In experiment [7] the test system is T. gondii depalmitoylase PPT1 (TgPPT1). Nature of the experiment: FP-Rho labeling competition in T. gondii parasites. Format: cell-based, Toxoplasma gondii. To be noted: WT (Δku80) and ΔPPT1 parasites.
The test system of experiment [8] is Pf lines expressing WT-GFP or S179T-GFP PfPARE. Nature of the experiment: Sal A sensitivity of parasites expressing WT or S179T PfPARE-GFP. Format: cell-based, Plasmodium falciparum. Conditions: WT-GFP versus S179T-GFP.
Experiment [9] concerns the target human depalmitoylase APT1 (Homo sapiens, UniProt O75608). Description: FP-Rho labeling competition in HEK293T cells, APT1. Format: cell-based.
The subject of experiment [10] is serine hydrolases in Plasmodium falciparum parasites. Description: FP-Rho labeling competition in whole Pf parasites. To be noted: 1 μM Sal A. The class given is cell-based. The method, boiled down: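 P. falciparum cultures (ring/trophozoite, 13% parasitemia) treated with DMSO or test compound for 3 h at 37°C. 50 μg clarified lysate labeled with 1 μM FP-Rho for 1 h at 37°C; SDS-PAGE with in-gel fluorescence scan.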

human depalmitoylase APT2, sequence (O95372 whole entry): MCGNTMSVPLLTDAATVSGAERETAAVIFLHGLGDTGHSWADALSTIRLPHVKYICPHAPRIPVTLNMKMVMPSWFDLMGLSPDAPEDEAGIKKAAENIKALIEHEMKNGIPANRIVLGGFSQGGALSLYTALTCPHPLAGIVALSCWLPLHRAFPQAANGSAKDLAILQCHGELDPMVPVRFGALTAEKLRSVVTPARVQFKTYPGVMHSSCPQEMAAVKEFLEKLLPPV
human depalmitoylase APT1, sequence (O75608 whole entry): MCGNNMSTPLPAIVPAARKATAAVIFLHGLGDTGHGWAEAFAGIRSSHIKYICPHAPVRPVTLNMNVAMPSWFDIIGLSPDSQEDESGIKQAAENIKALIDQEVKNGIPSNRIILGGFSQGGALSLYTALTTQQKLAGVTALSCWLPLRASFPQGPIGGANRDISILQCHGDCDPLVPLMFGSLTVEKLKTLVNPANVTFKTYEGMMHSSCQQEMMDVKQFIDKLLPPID

For the molecule `O=C(Oc1ccc([N+](=O)[O-])cc1)N1CCC(C(O)(c2ccc3c(c2)OCO3)c2ccc3c(c2)OCO3)CC1` [JZL 184], at recombinant PfMAGLLP, the “inhibition of esterase activity of PfMAGLLP” value is 25%.
Consider `CCCCCCCCCCC[C@@H](C[C@@H]1OC(=O)[C@H]1CCCCCC)OC(=O)[C@H](CC(C)C)NC=O` [Orlistat], for which the “potency against recombinant PfMAGLLP relative to Sal A” value at recombinant PfMAGLLP is “equipotent to Sal A”. In addition, the “cross-resistance of Sal A-selected clones” value in experiment [1] is “No significant cross-resistance”. The “plasma membrane phenotype of schizonts” value in experiment [2] is listed as “disorganized plasma membranes that failed to properly surround the merozoites”. Besides, in experiment [3], the EC50 turned out to be 280 nM.
Regarding Salinipostin A [Sal A], in experiment [4], the “selectivity index over a variety of mammalian cell lines” value is > 1,000. Moreover, in experiment [5], the “inhibition of APT2 (FP-Rho competition)” value is “inhibits the human depalmitoylases APT1 and APT2 in a dose-dependent manner”; the “relative potency APT2 versus APT1” value is recorded as “increased potency against APT2 over APT1”. Moreover, the “shift in EC50 in parasites overexpressing PF3D7_0808500 or PF3D7_0818600” value in experiment [6] (exogenous overexpression) is “no shift in EC50”. Besides, the “shift in EC50 in parasites overexpressing PfMAGLLP versus WT” value in experiment [6] (exogenously transfected plasmid) is “no apparent shift”. In addition, the “competition with FP-Rho for labeling of TgPPT1” value in [7] was “able to compete with FP-Rho for labeling of TgPPT1”. The “plasma membrane phenotype of schizonts” value in [2] is “disorganized plasma membranes that failed to properly surround the merozoites”. Moreover, the “sensitivity of parasites expressing WT or catalytically dead PfPARE” value in experiment [8] was “equally sensitive”. Further, the “effect of isopentenyl pyrophosphate (IPP) on potency” value in [3] is “unaffected by IPP”. Also, the “inhibition of APT1 (FP-Rho competition)” value in experiment [9] is “inhibits the human depalmitoylases APT1 and APT2 in a dose-dependent manner”. For the same molecule, in experiment [10], the “inhibition of FP-Rho labeling of hydrolases in whole Pf parasites” value was “Several hydrolases were inhibited”.
Consider Salinipostin alkyne [Sal alk], for which, in experiment [3], the “effect of isopentenyl pyrophosphate (IPP) on potency” value is “unaffected by IPP”. Further, the “potency against Pf parasites compared with parent natural product” value in [3] (Pf parasites, Figure S1) is listed as “retained full potency”.
For `O=C(ON1C(=O)CCC1=O)N1CCN(C(c2ccc(Cl)cc2)c2ccc(Cl)cc2)CC1` [MJN110], the “inhibition of esterase activity of PfMAGLLP” value on recombinant PfMAGLLP is “more than 90%”.
As for `O=C(OC(C(F)(F)F)C(F)(F)F)N1CCN(C(c2ccc(Cl)cc2)c2ccc(Cl)cc2)CC1` [JW651], on recombinant PfMAGLLP, the “potency against recombinant PfMAGLLP relative to Sal A” value is “virtually identical potency as Sal A” and the inhibition at 1 µM was over 90%. Moreover, in experiment [1], the “cross-resistance of Sal A-selected clones” value is recorded as “no cross-resistance”. Also, the EC50 in experiment [3] worked out at 839 nM. In addition, the “decrease in potency against parasites as compared with Sal A” value in [3] (W2 parasites) was determined as 16 fold.
As to `O=C(OC(C(F)(F)F)C(F)(F)F)N1CCC(C(O)(c2ccc3c(c2)OCO3)c2ccc3c(c2)OCO3)CC1` [KML29], on recombinant PfMAGLLP, the IC50 amounted to 163 nM and the inhibition at 1 µM was over 90%.

One may read the EC50 as the concentration that produces a half-maximal response. As usually defined, the inhibition is the relative decrease from the control value, in per cent. In general, IC50 refers to the concentration at which inhibition is half-maximal.
